Results as given in PMC5826771 (Molecular pharmaceutics, 2017).
Where a SMILES comes first, the peptide text is derived from it. [ ]: non-standard residue; d: D form. Sar = CNCC(=O)O

What was measured:
hPepT1 [1] = target: T1, hPepT1 (Homo sapiens, UniProt P46059); type: cell-based; conditions: hPepT1-expressing oocytes; for induction of inward current (in words): pH 6.0, voltage clamp −50 mV
T1 sequence (P46059 1-708): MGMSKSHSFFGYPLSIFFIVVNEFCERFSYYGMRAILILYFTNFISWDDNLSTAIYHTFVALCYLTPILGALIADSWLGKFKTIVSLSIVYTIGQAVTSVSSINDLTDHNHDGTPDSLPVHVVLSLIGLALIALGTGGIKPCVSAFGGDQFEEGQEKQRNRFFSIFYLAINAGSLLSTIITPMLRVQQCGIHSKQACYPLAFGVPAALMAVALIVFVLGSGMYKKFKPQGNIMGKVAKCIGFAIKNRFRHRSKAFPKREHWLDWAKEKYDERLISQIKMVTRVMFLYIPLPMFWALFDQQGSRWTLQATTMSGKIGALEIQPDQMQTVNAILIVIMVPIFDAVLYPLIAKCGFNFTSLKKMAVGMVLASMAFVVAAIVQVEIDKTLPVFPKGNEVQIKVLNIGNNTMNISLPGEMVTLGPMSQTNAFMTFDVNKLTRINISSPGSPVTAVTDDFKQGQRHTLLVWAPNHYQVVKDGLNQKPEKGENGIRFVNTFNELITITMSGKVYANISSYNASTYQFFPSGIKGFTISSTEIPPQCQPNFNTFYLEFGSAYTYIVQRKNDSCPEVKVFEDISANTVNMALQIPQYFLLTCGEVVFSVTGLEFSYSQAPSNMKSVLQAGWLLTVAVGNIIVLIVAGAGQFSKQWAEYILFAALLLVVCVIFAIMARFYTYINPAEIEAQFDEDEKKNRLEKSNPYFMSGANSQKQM
How it was run: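 Stage V–VI X. laevis oocytes were collagenase-treated, defolliculated, held at 18 °C in modified Barth's medium with gentamicin, and injected with 50 ng hPepT1 cRNA, with water-injected controls. TEVC clamped at −50 mV under pH 7.5 buffer, then NaCl buffer pH 6.0 ± test compound to steady state, then washout. Induced current = steady-state difference, expressed relative to 1 mM or 250 µM glycylsarcosine currents.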

hPepT1 [2] = target: T1, hPepT1; conditions: cited from earlier work
hPepT1 [3] = target: T1, hPepT1; type: cell-based

| Structure (SMILES) | induction of inward current (in words) (hPepT1 [1]) | induced inward current (hPepT1 [1]; 1 mM, buffer pH 6.0, clamped at −50 mV) | identified as hPepT1 inhibitor (hPepT1 [2]) | IC50 (hPepT1 [3]) [mM] |
| --- | --- | --- | --- | --- |
| Nc1ccc(CC(=O)O)cc1 [4-amino PA, 4-amino phenyl acetic acid] | induced significant inward currents |  |  |  |
| CN(CC(=O)O)C(=O)CN [glycylsarcosine] (H-Gly-[Sar]-OH) |  | 300–400 nA |  |  |
| COC(=O)[C@H](Cc1ccccc1)NC(=O)[C@@H](N)CC(=O)O [aspartame] (H-Asp-Phe-OMe) | induced significant inward currents |  | inhibitor | 3.9 |
